Measured values from ChEMBL document CHEMBL3124806, “Imidazopyridine-fused [1,3]-diazepinones: synthesis and antiproliferative activity” (Eur J Med Chem, 2014).
Activity calls are given as the source filed them. The rule behind the calls is not given here.

Key:
A549 = test: Cytotoxicity against human A549 cells after 48 hrs by SRB assay; assay type: functional; conditions: A549, 48 h
Summary of the method: (§1)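 NCI-60 five-dose testing, 100 to 0.01 µM, under a 48 h continuous-exposure protocol. Growth estimated by SRB protein assay, read spectrophotometrically against untreated controls; IC50 derived from the dose-response.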

A498 = test: Cytotoxicity against human A498 cells after 48 hrs by SRB assay; assay type: functional; conditions: A498, 48 h; summary of the method: as §1
IGROV-1 = test: Cytotoxicity against human IGROV1 cells after 48 hrs by SRB assay; assay type: functional; conditions: IGROV-1, 48 h; summary of the method: as §1
M14 = test: Cytotoxicity against human M14 cells after 48 hrs by SRB assay; assay type: functional; conditions: M14, 48 h; summary of the method: as §1
[1] = Cytotoxicity against human CAL-1 cells assessed as cell growth at 10 uM after 48 hrs by MTT assay relative to untreated control; assay type: functional; conditions: CAL1, 48 h, read-out: Activity
Summary of the method: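 CAL1 melanoma cells grown in DMEM with 2 mM L-glutamine and 10% FCS at 37 °C, 5% CO2. Seeded at 10^4 cells/well, grown 24 h, then treated 48 h across 100–0.01 μM (compounds dissolved in medium). Read-out: 0.5 mg mL⁻¹ MTT for 4 h, crystals dissolved in EtOH/DMSO 1:1, absorbance at 540 nm.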

MDA-MB-435 [2] = test: Cytotoxicity against human MDA-MB-435 cells assessed as cell growth at 10 uM after 48 hrs by MTT assay relative to untreated control; assay type: functional; conditions: MDA-MB-435, 48 h, read-out: Activity
Summary of the method: (§2)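 Melanoma lines grown at 37 °C in humidified 5% CO2: MDA-MB-435 in DMEM/Ham's F12 1:1 with 10% FCS and antibiotics, SK-MEL-2 in RPMI-1640 with 10% FCS. Cells plated 24 h, then exposed 48 h to 100–0.01 µM (dilutions from fresh 100 µM stock in medium). MTT 0.5 mg/mL added for 4 h, crystals dissolved in EtOH/DMSO 1:1, absorbance read at 540 nm. Mean ± SD of three independent experiments.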

DU-145 = test: Cytotoxicity against human DU145 cells after 48 hrs by SRB assay; assay type: functional; conditions: DU-145, 48 h; summary of the method: as §1
HCT-15 = test: Cytotoxicity against human HCT15 cells after 48 hrs by SRB assay; assay type: functional; conditions: HCT-15, 48 h; summary of the method: as §1
NCI-H23 = test: Cytotoxicity against human NCI-H23 cells after 48 hrs by SRB assay; assay type: functional; conditions: NCI-H23, 48 h
Summary of the method: (§3)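 NCI-60 five-dose screen: cells exposed continuously for 48 h across 100 to 0.01 µM. Growth or viability estimated by sulforhodamine B protein staining, read spectrophotometrically against untreated controls; IC50 taken from the dose-response.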

HCC 2998 = test: Cytotoxicity against human HCC2998 cells after 48 hrs by SRB assay; assay type: functional; conditions: HCC 2998, 48 h; summary of the method: as §1
NCI-H226 = test: Cytotoxicity against human NCI-H226 cells after 48 hrs by SRB assay; assay type: functional; conditions: NCI-H226, 48 h; summary of the method: as §3
HT-29 = test: Cytotoxicity against human HT-29 cells after 48 hrs by SRB assay; assay type: functional; conditions: HT-29, 48 h; summary of the method: as §1
786-0 = test: Cytotoxicity against human […] cells after 48 hrs by SRB assay; assay type: functional; conditions: 786-0, 48 h; summary of the method: as §1
[3] = target: Cyclin-dependent kinase 2 (Homo sapiens) (UniProt P24941); test: Inhibition of human CDK2 at 10 uM
Summary of the method: (§4)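 Kinase selectivity panel of 19 protein tyrosine kinases and 30 serine/threonine kinases, run by a contract lab (CEREP). Each compound was tested at a single dose of 10 μM in duplicate.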

NCI-H322M = test: Cytotoxicity against human NCI-H322M cells after 48 hrs by SRB assay; assay type: functional; summary of the method: as §3
MDA-MB-231 = test: Cytotoxicity against human MDA-MB-231 cells after 48 hrs by SRB assay; assay type: functional; conditions: MDA-MB-231, 48 h; summary of the method: as §3
MDA-MB-435 [4] = test: Cytotoxicity against human MDA-MB-435 cells at 5 uM after 8 hrs by MTT assay; assay type: functional
Summary of the method: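 MDA-MB-435 cells in DMEM/Ham's F12 (1:1) with 10% FCS, 37 °C, 5% CO2. Time course at a fixed 5 µM, incubated 8, 16, 24 or 48 h. Viability then read by MTT reduction (0.5 mg/mL, 4 h), formazan dissolved in EtOH/DMSO, absorbance at 540 nm, as percent living cells.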

[5] = Cytotoxicity against human UACC257 cells after 48 hrs by SRB assay; assay type: functional; conditions: UACC-257, 48 h
Summary of the method: (§5)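 NCI-60 five-dose mode on the full human tumour line panel. Concentrations ran from 100 to 0.01 µM with 48 h continuous exposure. Growth was estimated by SRB protein staining against untreated controls, and IC50 values were derived from the dose–response.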

MDA-MB-468 = test: Cytotoxicity against human MDA-MB-468 cells after 48 hrs by SRB assay; assay type: functional; conditions: MDA-MB-468, 48 h; summary of the method: as §3
[6] = Cytotoxicity against human UO31 cells after 48 hrs by SRB assay; assay type: functional; conditions: UO-31, 48 h; summary of the method: as §5
SNB-19 = test: Cytotoxicity against human SNB19 cells after 48 hrs by SRB assay; assay type: functional; conditions: SNB-19, 48 h; summary of the method: as §5
SK-MEL-2 = test: Cytotoxicity against human SK-MEL-2 cells assessed as cell growth at 10 uM after 48 hrs by MTT assay relative to untreated control; assay type: functional; conditions: SK-MEL-2, 48 h, read-out: Activity; summary of the method: as §2
[7] = target: Glycogen synthase kinase-3 beta (Homo sapiens) (UniProt P49841); test: Inhibition of human GSK3 beta at 10 uM; summary of the method: as §4
SK-MEL-5 = test: Cytotoxicity against human SK-MEL-5 cells after 48 hrs by SRB assay; assay type: functional; conditions: SK-MEL-5, 48 h; summary of the method: as §5
K562 = test: Cytotoxicity against human K562 cells after 48 hrs by SRB assay; assay type: functional; conditions: K562, 48 h; summary of the method: as §1
[8] = read-out: LC50 (the source's name)

Glycogen synthase kinase-3 beta (Homo sapiens), sequence (P49841 whole entry, looked up): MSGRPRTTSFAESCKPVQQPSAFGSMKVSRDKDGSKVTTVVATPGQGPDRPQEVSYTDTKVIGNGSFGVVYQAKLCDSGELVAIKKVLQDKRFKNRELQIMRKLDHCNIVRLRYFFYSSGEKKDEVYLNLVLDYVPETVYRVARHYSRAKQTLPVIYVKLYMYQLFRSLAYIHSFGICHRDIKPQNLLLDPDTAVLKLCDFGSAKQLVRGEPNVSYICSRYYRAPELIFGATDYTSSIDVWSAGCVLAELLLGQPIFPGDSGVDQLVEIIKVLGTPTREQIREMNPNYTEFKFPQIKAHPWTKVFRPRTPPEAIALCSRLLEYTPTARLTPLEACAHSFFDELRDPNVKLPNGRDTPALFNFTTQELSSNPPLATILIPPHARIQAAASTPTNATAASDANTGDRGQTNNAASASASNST

## C[C@@H]1NC(c2ccc(Br)cc2)=Nc2nc3ccccn3c2C1=O
A549
  GI50: 6.7 µM
  TGI: > 100 µM
A549; [8]
  CC50: > 100 µM
A498
  GI50: 3.26 µM
  TGI: 38.2 µM
A498; [8]
  CC50: > 100 µM
IGROV-1
  GI50: 51.9 µM
  TGI: > 100 µM
IGROV-1; [8]
  CC50: > 100 µM
M14
  GI50: 3.2 µM
  TGI: 48.2 µM
M14; [8]
  CC50: > 100 µM
[1]
  growth at 10 µM: 12%
MDA-MB-435 [2]
  growth at 10 µM: -15%
DU-145
  GI50: 23.2 µM
  TGI: > 100 µM
DU-145; [8]
  CC50: > 100 µM
HCT-15
  GI50: 3.64 µM
  TGI: > 100 µM
HCT-15; [8]
  CC50: > 100 µM
NCI-H23
  GI50: 25.4 µM
  TGI: > 100 µM
NCI-H23; [8]
  CC50: > 100 µM
HCC 2998
  GI50: 21.9 µM
  TGI: > 100 µM
HCC 2998; [8]
  CC50: > 100 µM
NCI-H226
  GI50: 14.7 µM
  TGI: > 100 µM
NCI-H226; [8]
  CC50: > 100 µM
HT-29
  GI50: 3.73 µM
  TGI: > 100 µM
HT-29; [8]
  CC50: > 100 µM
786-0
  GI50: 28.3 µM
  TGI: > 100 µM
786-0; [8]
  CC50: > 100 µM
[3]
  inhibition: inactive
NCI-H322M
  GI50: 23.6 µM
  TGI: > 100 µM
NCI-H322M; [8]
  CC50: > 100 µM
MDA-MB-231
  GI50: 6.08 µM
  TGI: > 100 µM
MDA-MB-231; [8]
  CC50: > 100 µM
MDA-MB-435 [4]
  Activity: 35%
[5]
  GI50: 35.2 µM
  TGI: > 100 µM
[5]; [8]
  CC50: > 100 µM
MDA-MB-468
  GI50: 1.98 µM
  TGI: 5.12 µM
MDA-MB-468; [8]
  CC50: > 100 µM
[6]
  GI50: 8.11 µM
  TGI: > 100 µM
[6]; [8]
  CC50: > 100 µM
SNB-19
  GI50: 7.45 µM
  TGI: > 100 µM
SNB-19; [8]
  CC50: > 100 µM
SK-MEL-2
  growth at 10 µM: 32%
[7]
  inhibition: inactive
SK-MEL-5
  GI50: 2.24 µM
  TGI: 40.5 µM
SK-MEL-5; [8]
  CC50: > 100 µM
K562
  GI50: 4.13 µM
  TGI: > 100 µM
K562; [8]
  CC50: > 100 µM
